Test results taken from ChEMBL document CHEMBL3102843, “Synthesis and antifungal activity of substituted 2,4,6-pyrimidinetrione carbaldehyde hydrazones” (Bioorg Med Chem, 2014).
In brackets after ≈: the same amount, converted by molar mass. Activity calls are given as the source filed them. How the calls were made is not given here.

Legend:
Nakaseomyces glabratus = assay: Antifungal activity against Candida glabrata ATCC 48435 after 48 to 72 hrs by broth microdilution method; type: functional
In short: (§1)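 Broth microdilution per NCCLS. Organisms were subcultured on Sabouraud agar. Inoculum was 5–7 colonies from YM agar in sterile water, adjusted to 0.5 McFarland at 530 nm (1–5×10⁶ cells/mL stock), held 30 min at RT, then diluted 1:50 in HEPES-buffered RPMI 1640. DMSO stocks were twofold-diluted, with final DMSO ≤1%. Plates ran 48–72 h at 35 °C, humid. MIC is the lowest concentration giving ≥80% growth reduction vs drug-free wells, scored visually. Fluconazole or amphotericin B ran as drug control.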

Candida albicans = assay: Antifungal activity against Candida albicans ATCC 10231 after 48 to 72 hrs by broth microdilution method; type: functional; in short: as §1

CN1C(=O)C(=Cc2ccc(O)cc2O)C(=O)N(C)C1=O
MIC80 (Nakaseomyces glabratus): 2 µg/mL (≈ 7.24 µM) | MIC80 (Candida albicans): inactive

CN1C(=O)C(=Cc2ccc(N(C)C)cc2)C(=O)N(C)C1=O
MIC80 (Nakaseomyces glabratus): inactive | MIC80 (Candida albicans): inactive

COc1ccc(C=C2C(=O)N(C)C(=O)N(C)C2=O)c(OC)c1OC
MIC80 (Nakaseomyces glabratus): inactive | MIC80 (Candida albicans): inactive

C/C(=N\Nc1ccc([N+](=O)[O-])cc1[N+](=O)[O-])C1C(=O)N(C)C(=O)N(C)C1=O
MIC80 (Nakaseomyces glabratus): inactive | MIC80 (Candida albicans): inactive

C/C(=N\NS(=O)(=O)c1ccccc1)C1C(=O)NC(=O)NC1=O
MIC80 (Nakaseomyces glabratus): inactive | MIC80 (Candida albicans): inactive

O=C1NC(=O)C(=Cc2ccoc2)C(=O)N1
MIC80 (Nakaseomyces glabratus): inactive | MIC80 (Candida albicans): inactive

COc1ccc(C(=O)N/N=C(\C)C2C(=O)NC(=O)NC2=O)cc1
MIC80 (Nakaseomyces glabratus): inactive | MIC80 (Candida albicans): inactive

O=C1NC(=O)C(/C=N/c2ccncc2)C(=O)N1
MIC80 (Nakaseomyces glabratus): inactive | MIC80 (Candida albicans): inactive

O=C1NC(=O)C(/C=N/Nc2ccccc2)C(=O)N1
MIC80 (Nakaseomyces glabratus): 2 µg/mL (≈ 8.12 µM) | MIC80 (Candida albicans): 4 µg/mL (≈ 16.2 µM)

COC(=O)N/N=C(\c1ccc([N+](=O)[O-])cc1)C1C(=O)NC(=O)NC1=O
MIC80 (Nakaseomyces glabratus): inactive | MIC80 (Candida albicans): inactive

CN1C(=O)C(/C=N/C2N=NN=N2)C(=O)N(C)C1=O
MIC80 (Nakaseomyces glabratus): inactive | MIC80 (Candida albicans): inactive

C/C(=N\NC(=O)c1ccc([N+](=O)[O-])cc1)C1C(=O)NC(=O)NC1=O
MIC80 (Nakaseomyces glabratus): 125 µg/mL (≈ 375 µM) | MIC80 (Candida albicans): inactive

O=C1NC(=O)C(/C=N/n2cnnc2)C(=O)N1
MIC80 (Nakaseomyces glabratus): inactive | MIC80 (Candida albicans): inactive

O=C1NC(=O)C(/C=N/c2ccccc2)C(=O)N1
MIC80 (Nakaseomyces glabratus): inactive | MIC80 (Candida albicans): inactive

O=C1NC(=O)C(=C/C=C/c2ccccc2)C(=O)N1
MIC80 (Nakaseomyces glabratus): inactive | MIC80 (Candida albicans): 62 µg/mL (≈ 256 µM)

C/C(=N\CCCCCC(=O)O)C1C(=O)NC(=O)NC1=O
MIC80 (Nakaseomyces glabratus): inactive | MIC80 (Candida albicans): inactive

CN/N=C(\C)C1C(=O)N(C)C(=O)N(C)C1=O
MIC80 (Nakaseomyces glabratus): inactive | MIC80 (Candida albicans): inactive

O=C1NC(=O)C(/C=N/c2nnc[nH]2)C(=O)N1
MIC80 (Nakaseomyces glabratus): inactive | MIC80 (Candida albicans): inactive

O=C1NC(=O)N(c2ccccc2)C(=O)/C1=C\c1ccc(O)cc1
MIC80 (Nakaseomyces glabratus): inactive | MIC80 (Candida albicans): inactive

O=C1NC(=O)C(/C=N/NC(=O)c2ccccc2)C(=O)N1
MIC80 (Nakaseomyces glabratus): inactive | MIC80 (Candida albicans): inactive

C/C(=N\NS(=O)(=O)c1ccc(C)cc1)C1C(=O)NC(=O)NC1=O
MIC80 (Nakaseomyces glabratus): inactive | MIC80 (Candida albicans): inactive

CN1C(=O)C(/C=N/c2ccccc2)C(=O)N(C)C1=O
MIC80 (Nakaseomyces glabratus): inactive | MIC80 (Candida albicans): inactive

O=C1NC(=O)C(/C=N/c2cccc(O)c2)C(=O)N1
MIC80 (Nakaseomyces glabratus): inactive | MIC80 (Candida albicans): inactive

CN1C(=O)C(=Cc2ccc(O)cc2)C(=O)N(C)C1=O
MIC80 (Nakaseomyces glabratus): inactive | MIC80 (Candida albicans): inactive

O=C1NC(=O)C(=Cc2cccc3ccccc23)C(=O)N1
MIC80 (Nakaseomyces glabratus): inactive | MIC80 (Candida albicans): 125 µg/mL (≈ 469 µM)

C/C(=N\Nc1ccc([N+](=O)[O-])cc1[N+](=O)[O-])C1C(=O)NC(=O)NC1=O
MIC80 (Nakaseomyces glabratus): inactive | MIC80 (Candida albicans): inactive

O=C1NC(=O)C(/C=N/c2ccccn2)C(=O)N1
MIC80 (Nakaseomyces glabratus): inactive | MIC80 (Candida albicans): inactive

O=C1NC(=O)C(/C(=N/Nc2ccc([N+](=O)[O-])cc2[N+](=O)[O-])c2ccccc2)C(=O)N1
MIC80 (Nakaseomyces glabratus): inactive | MIC80 (Candida albicans): inactive

O=C1NC(=O)C(/C=N/c2ccc(O)cc2)C(=O)N1
MIC80 (Nakaseomyces glabratus): inactive | MIC80 (Candida albicans): inactive

CN/N=C/C1C(=O)NC(=O)NC1=O
MIC80 (Nakaseomyces glabratus): inactive | MIC80 (Candida albicans): inactive

CN1C(=O)C(/C=N/c2ccccn2)C(=O)N(C)C1=O
MIC80 (Nakaseomyces glabratus): inactive | MIC80 (Candida albicans): inactive

CN1C(=O)C(/C=N/N)C(=O)N(C)C1=O
MIC80 (Nakaseomyces glabratus): 16 µg/mL (≈ 80.7 µM) | MIC80 (Candida albicans): 125 µg/mL (≈ 631 µM)

O=C1NC(=O)C(/C=N/c2ccc([N+](=O)[O-])cc2)C(=O)N1
MIC80 (Nakaseomyces glabratus): inactive | MIC80 (Candida albicans): inactive

C/C(=N\N)C1C(=O)N(C)C(=O)N(C)C1=O
MIC80 (Nakaseomyces glabratus): inactive | MIC80 (Candida albicans): inactive

CN1C(=O)C(/C=N/NC(=O)c2ccccc2)C(=O)N(C)C1=O
MIC80 (Nakaseomyces glabratus): inactive | MIC80 (Candida albicans): inactive

C/C(=N\Nc1ccccc1)C1C(=O)NC(=O)NC1=O
MIC80 (Nakaseomyces glabratus): 2 µg/mL (≈ 7.68 µM) | MIC80 (Candida albicans): 2 µg/mL (≈ 7.68 µM)

COc1ccc(/N=C/C2C(=O)NC(=O)NC2=O)cc1
MIC80 (Nakaseomyces glabratus): inactive | MIC80 (Candida albicans): inactive

O=C1NC(=O)C(/C=N/Nc2ccc([N+](=O)[O-])cc2[N+](=O)[O-])C(=O)N1
MIC80 (Nakaseomyces glabratus): 125 µg/mL (≈ 372 µM) | MIC80 (Candida albicans): inactive

C/C(=N\c1ccncc1)C1C(=O)NC(=O)NC1=O
MIC80 (Nakaseomyces glabratus): inactive | MIC80 (Candida albicans): inactive

O=C1NC(=O)C(=Cc2ccccc2O)C(=O)N1
MIC80 (Nakaseomyces glabratus): 8 µg/mL (≈ 34.5 µM) | MIC80 (Candida albicans): inactive

CN1C(=O)C(/C(=N/Nc2ccc([N+](=O)[O-])cc2[N+](=O)[O-])c2ccc(O)cc2)C(=O)N(C)C1=O
MIC80 (Nakaseomyces glabratus): inactive | MIC80 (Candida albicans): inactive

O=C1NC(=O)C(=Cc2ccc(O)cc2)C(=O)N1
MIC80 (Nakaseomyces glabratus): inactive | MIC80 (Candida albicans): inactive

C/C(=N\NS(=O)(=O)c1ccccc1)C1C(=O)N(C)C(=O)N(C)C1=O
MIC80 (Nakaseomyces glabratus): inactive | MIC80 (Candida albicans): inactive

C/C(=N\N)C1C(=O)NC(=O)NC1=O
MIC80 (Nakaseomyces glabratus): inactive | MIC80 (Candida albicans): inactive

C/C(=N\c1ccccc1)C1C(=O)NC(=O)NC1=O
MIC80 (Nakaseomyces glabratus): inactive | MIC80 (Candida albicans): inactive

O=C1NC(=O)N(c2ccccc2)C(=O)C1/C(=N/Nc1ccc([N+](=O)[O-])cc1[N+](=O)[O-])c1ccccc1 (stereo not drawn)
MIC80 (Nakaseomyces glabratus): inactive | MIC80 (Candida albicans): inactive

C/C(=N\c1ccc(O)cc1)C1C(=O)NC(=O)NC1=O
MIC80 (Nakaseomyces glabratus): inactive | MIC80 (Candida albicans): inactive

C/C(=N\c1ccncc1)C1C(=O)N(C)C(=O)N(C)C1=O
MIC80 (Nakaseomyces glabratus): inactive | MIC80 (Candida albicans): inactive

COC(=O)N/N=C/C1C(=O)NC(=O)NC1=O
MIC80 (Nakaseomyces glabratus): inactive | MIC80 (Candida albicans): inactive

C/C(=N\NC(=O)c1ccccc1)C1C(=O)N(C)C(=O)N(C)C1=O
MIC80 (Nakaseomyces glabratus): inactive | MIC80 (Candida albicans): inactive

CN1C(=O)C(/C=N/c2ccncc2)C(=O)N(C)C1=O
MIC80 (Nakaseomyces glabratus): inactive | MIC80 (Candida albicans): inactive

O=C1NC(=O)C(=Cc2ccc3ccccc3c2)C(=O)N1
MIC80 (Nakaseomyces glabratus): inactive | MIC80 (Candida albicans): 125 µg/mL (≈ 469 µM)

O=C1NC(=O)C(=Cc2ccccc2)C(=O)N1
MIC80 (Nakaseomyces glabratus): inactive | MIC80 (Candida albicans): inactive

COC(=O)N/N=C(\c1ccc(O)cc1)C1C(=O)N(C)C(=O)N(C)C1=O
MIC80 (Nakaseomyces glabratus): inactive | MIC80 (Candida albicans): inactive

COc1ccc(/N=C(\C)C2C(=O)N(C)C(=O)N(C)C2=O)cc1
MIC80 (Nakaseomyces glabratus): inactive | MIC80 (Candida albicans): inactive

CN(C)c1ccc(C=C2C(=O)NC(=O)NC2=O)cc1
MIC80 (Nakaseomyces glabratus): inactive | MIC80 (Candida albicans): 62 µg/mL (≈ 239 µM)

C/C(=N\c1ccccc1)C1C(=O)N(C)C(=O)N(C)C1=O
MIC80 (Nakaseomyces glabratus): inactive | MIC80 (Candida albicans): inactive

COc1ccc(C=C2C(=O)N(C)C(=O)N(C)C2=O)cc1
MIC80 (Nakaseomyces glabratus): inactive | MIC80 (Candida albicans): inactive

CN1C(=O)C(/C=N/c2ccc(-c3ccccc3)cc2)C(=O)N(C)C1=O
MIC80 (Nakaseomyces glabratus): inactive | MIC80 (Candida albicans): inactive
